17 molecules from ChEMBL document CHEMBL2321760, “Design, synthesis, and biological evaluation of a series of benzo[de][1,7]naphthyridin-7(8H)-ones bearing a functionalized longer chain appendage as novel PARP1 inhibitors” (J Med Chem, 2013) can be followed below.

A word on the IC50: it is the concentration needed to halve the response being measured. By inhibition is commonly meant the change of the read-out against control, counted positive when it falls. Broadly, the Cmax is the peak of the concentration-time curve. One may read the CC50 as the concentration that lowers cell viability or growth by half. What is called bioavailability is dose-corrected exposure relative to a reference, in per cent. What is called clearance is a measure of how efficiently the substance is removed, as volume per time. Higher therefore signals efficient removal. One may read the Tmax as the time from dosing to the highest level. One may read the AUC(0-inf) as the area under the concentration-time curve extrapolated to infinity. A lower AUC(0-inf) goes with low exposure. For orientation: half-life means how long it takes for the measured level to halve. As usually defined, the AUC is concentration integrated over time.

Active and inactive are the calls of the source. The calls are words filed in the database; no cut-off is given here.

The target of data set [1] is Poly [ADP-ribose] polymerase 1 (Homo sapiens, UniProt P09874). The data set can be described thus: Inhibition of human recombinant PARP1 after 1 hr by ELISA. A general note: ELISA stands for enzyme-linked immunosorbent assay.
Sequence of Poly [ADP-ribose] polymerase 1 (P09874 whole entry): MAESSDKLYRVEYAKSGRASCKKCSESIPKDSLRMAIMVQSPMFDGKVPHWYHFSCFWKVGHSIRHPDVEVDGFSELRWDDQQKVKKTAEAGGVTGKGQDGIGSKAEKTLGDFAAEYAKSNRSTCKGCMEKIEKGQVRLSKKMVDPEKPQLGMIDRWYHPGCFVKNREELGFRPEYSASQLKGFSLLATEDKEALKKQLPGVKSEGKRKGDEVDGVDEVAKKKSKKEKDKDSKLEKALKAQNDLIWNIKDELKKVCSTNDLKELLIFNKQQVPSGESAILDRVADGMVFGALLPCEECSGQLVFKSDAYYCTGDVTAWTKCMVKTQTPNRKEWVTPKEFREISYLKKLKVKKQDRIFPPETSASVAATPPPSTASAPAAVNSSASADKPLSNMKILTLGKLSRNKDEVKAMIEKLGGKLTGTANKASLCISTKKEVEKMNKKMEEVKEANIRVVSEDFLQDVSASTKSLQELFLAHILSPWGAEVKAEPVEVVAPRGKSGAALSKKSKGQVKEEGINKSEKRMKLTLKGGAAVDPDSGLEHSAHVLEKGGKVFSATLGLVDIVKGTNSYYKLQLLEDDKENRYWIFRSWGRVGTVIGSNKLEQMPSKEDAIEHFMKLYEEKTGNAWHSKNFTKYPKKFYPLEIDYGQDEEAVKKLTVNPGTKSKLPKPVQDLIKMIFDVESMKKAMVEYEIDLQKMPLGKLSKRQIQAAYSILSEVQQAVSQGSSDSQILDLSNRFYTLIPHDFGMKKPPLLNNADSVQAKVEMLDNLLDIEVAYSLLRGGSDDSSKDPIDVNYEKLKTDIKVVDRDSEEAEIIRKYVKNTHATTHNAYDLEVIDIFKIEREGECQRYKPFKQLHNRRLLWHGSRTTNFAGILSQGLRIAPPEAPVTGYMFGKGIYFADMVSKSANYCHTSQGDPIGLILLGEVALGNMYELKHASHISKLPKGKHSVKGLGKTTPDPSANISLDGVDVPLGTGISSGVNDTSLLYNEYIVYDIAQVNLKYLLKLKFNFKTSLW
The target in another data set is hERG (KCNH2) (Homo sapiens, UniProt Q12809). The data set can be described thus: Inhibition of human ERG at 5 uM relative to control.
Sequence of hERG (KCNH2) (Q12809 whole entry): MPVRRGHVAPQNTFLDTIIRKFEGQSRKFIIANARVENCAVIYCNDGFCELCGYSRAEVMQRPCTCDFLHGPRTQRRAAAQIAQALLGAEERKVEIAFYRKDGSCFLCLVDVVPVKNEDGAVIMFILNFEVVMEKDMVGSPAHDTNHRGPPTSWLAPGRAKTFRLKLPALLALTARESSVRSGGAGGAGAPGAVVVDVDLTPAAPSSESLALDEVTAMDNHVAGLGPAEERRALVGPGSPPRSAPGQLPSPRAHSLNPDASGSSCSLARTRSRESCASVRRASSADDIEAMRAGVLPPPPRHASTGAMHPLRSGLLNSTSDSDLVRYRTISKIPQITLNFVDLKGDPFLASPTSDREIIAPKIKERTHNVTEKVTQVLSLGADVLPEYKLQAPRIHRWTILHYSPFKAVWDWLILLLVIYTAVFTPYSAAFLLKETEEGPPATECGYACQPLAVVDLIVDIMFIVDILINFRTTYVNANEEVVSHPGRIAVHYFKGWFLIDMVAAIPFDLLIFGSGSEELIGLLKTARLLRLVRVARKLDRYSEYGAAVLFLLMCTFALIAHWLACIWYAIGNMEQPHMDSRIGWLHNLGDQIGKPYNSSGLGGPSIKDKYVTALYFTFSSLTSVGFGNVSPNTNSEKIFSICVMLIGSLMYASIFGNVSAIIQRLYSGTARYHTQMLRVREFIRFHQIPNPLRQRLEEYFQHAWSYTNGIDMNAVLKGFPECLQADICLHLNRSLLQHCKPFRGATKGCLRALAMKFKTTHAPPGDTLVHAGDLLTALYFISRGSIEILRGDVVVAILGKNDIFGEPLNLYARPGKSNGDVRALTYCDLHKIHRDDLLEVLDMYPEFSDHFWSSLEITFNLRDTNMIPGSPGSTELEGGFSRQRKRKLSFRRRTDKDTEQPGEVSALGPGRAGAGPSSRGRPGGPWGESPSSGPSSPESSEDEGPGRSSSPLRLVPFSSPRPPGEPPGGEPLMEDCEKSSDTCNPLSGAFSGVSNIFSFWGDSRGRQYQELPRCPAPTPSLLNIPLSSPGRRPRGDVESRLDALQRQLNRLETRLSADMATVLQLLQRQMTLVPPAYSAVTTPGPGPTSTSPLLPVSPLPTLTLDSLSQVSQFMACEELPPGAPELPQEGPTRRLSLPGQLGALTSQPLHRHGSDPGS
The test system of data set [2] is SK-OV-3. The data set can be described thus: Potentiation of temozolomide-induced cytotoxicity in human SKOV3 cells assessed as reduction in temozolomide IC50 at 1 uM after 7 days by sulforhodamine B assay. Format: functional. The method in brief:
(§1)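 SKOV3 cells in DMEM with 10% FBS were given gradient concentrations of temozolomide, alone or with compound at 0.5 or 1.0 µM, for 7 days. Cytotoxicity read by sulforhodamine B. Temozolomide IC50 reported as mean ± SD, n=3.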
A general note: The SRB assay estimates cell density from bound dye.

A short description of data set [3]: Cmax in rat at 20 mg/kg, po. Format: ADME, organism-based. Set-up: dose 20 mg/kg, route oral. To be noted: in vivo. Summed up:
(§2)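 Rat oral PK, 20 mg/kg po. Vehicle DMSO, Tween 80, normal saline. Cmax, Tmax, AUC0-∞ and oral bioavailability F taken from plasma concentration-time curves. Values are the average of three runs.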

Data set [4] can be described thus: Cytotoxicity against human BRCA1-deficient MDA-MB-436 cells assessed as growth inhibition. The class given is cell-based. Summed up: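 Proliferation assay in BRCA1-mutant human breast cancer MDA-MB-436 cells. Six concentrations per test. CC50 calculated by Logit method from at least three independent tests.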
For data set [5], the system named is SK-OV-3. As to the kind of experiment: Potentiation of temozolomide-induced cytotoxicity in human SKOV3 cells assessed as reduction in temozolomide IC50 at 0.5 uM after 7 days by sulforhodamine B assay. Format: functional. Summed up: as §1
Data set [6] is described as follows: Ratio of CC50 for Chinese hamster BRCA2-deficient VC8 cells to IC50 for human recombinant PARP1.
Data set [7] is described as follows: (§3) Oral bioavailability in rat at 20 mg/kg. The class given is ADME, organism-based. To be noted: in vivo. Summed up:
as §2

The nature of data set [8]: (§4) Clearance in rat at 10 mg/kg, iv. To be noted: in vivo. Set-up: dose 10 mg/kg, route intravenous. Format: ADME, organism-based. The method in brief:
(§5)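 Rat intravenous PK, 10 mg/kg iv. Vehicle DMSO, Tween 80, normal saline. Clearance, Vss and half-life derived from plasma concentration-time data. Values are the average of three runs.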

The nature of data set [9]: Tmax in rat at 20 mg/kg, po. The class given is ADME, organism-based. On the set-up: dose 20 mg/kg, route oral. To be noted: in vivo. The method in brief: as §2
Data set [10] can be described thus: Volume of distribution at steady state in rat at 10 mg/kg, iv. To be noted: in vivo, read-out: Vdss. Set-up: dose 10 mg/kg, route intravenous. The class given is ADME, organism-based. The method in brief:
as §5

In data set [11] the target is Poly [ADP-ribose] polymerase 1 (Cricetulus griseus) (UniProt Q9R152). As to the kind of experiment: Inhibition of PARP1 in Chinese hamster BRCA2-deficient VC8 cells assessed as impairment of cell cycle progression at 0.5 uM after 24 hrs by propidium iodide staining-based FACS flow cytometric analysis. The method in brief: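 BRCA2-deficient V-C8 cells treated with compound at 0.5 µM, 37 °C, 24 h. Cells then harvested, fixed and stained with 10 µg/mL propidium iodide. Cell-cycle distribution read by flow cytometry, at least 10,000 events per sample.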
Sequence of Poly [ADP-ribose] polymerase 1 (Cricetulus griseus) (Q9R152 whole entry): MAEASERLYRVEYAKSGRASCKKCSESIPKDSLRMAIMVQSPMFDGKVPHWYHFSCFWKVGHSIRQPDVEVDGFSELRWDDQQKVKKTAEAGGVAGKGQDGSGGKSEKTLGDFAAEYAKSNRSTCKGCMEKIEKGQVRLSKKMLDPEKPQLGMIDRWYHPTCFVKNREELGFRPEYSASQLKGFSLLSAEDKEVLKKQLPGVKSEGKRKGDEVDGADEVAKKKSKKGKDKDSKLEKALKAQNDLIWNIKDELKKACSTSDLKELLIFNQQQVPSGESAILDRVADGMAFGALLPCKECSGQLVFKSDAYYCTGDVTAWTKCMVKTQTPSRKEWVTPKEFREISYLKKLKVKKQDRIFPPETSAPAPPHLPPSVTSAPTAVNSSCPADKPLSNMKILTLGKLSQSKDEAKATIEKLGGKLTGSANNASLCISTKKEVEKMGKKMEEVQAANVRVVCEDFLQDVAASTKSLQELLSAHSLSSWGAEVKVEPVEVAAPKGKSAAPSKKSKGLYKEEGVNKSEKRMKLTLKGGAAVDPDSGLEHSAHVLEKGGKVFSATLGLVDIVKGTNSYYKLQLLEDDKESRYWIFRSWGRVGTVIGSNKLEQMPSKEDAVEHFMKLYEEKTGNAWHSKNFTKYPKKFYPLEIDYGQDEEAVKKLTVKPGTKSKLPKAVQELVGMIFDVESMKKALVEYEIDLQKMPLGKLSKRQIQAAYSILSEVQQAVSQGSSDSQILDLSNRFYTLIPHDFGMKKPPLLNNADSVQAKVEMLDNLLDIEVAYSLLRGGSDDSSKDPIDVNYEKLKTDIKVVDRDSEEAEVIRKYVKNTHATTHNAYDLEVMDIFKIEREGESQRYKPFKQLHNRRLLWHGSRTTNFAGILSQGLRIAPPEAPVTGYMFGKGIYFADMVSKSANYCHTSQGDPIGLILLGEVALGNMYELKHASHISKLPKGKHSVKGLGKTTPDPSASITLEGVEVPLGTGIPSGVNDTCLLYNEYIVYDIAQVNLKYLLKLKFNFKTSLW
For orientation: In flow cytometry, cells or beads pass a laser one at a time.

The nature of data set [12]: Cytotoxicity against Chinese hamster BRCA2-deficient VC8 cells assessed as growth inhibition. To be noted: Cricetulus griseus, V-C8. The class given is cell-based. The method in brief: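 V-C8 (BRCA2-deficient Chinese hamster lung fibroblasts) grown in F12 with 10% FBS, 37 °C, 5% CO2. Six concentrations per test. CC50 is the concentration reducing proliferation and growth by 50%, calculated by Logit method from at least three independent tests.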

The nature of data set [13]: Cytotoxicity against Chinese hamster V79 cells expressing wild type BRCA2 assessed as growth inhibition. Format: cell-based, Cricetulus griseus. Summed up:
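V79 (wild-type Chinese hamster lung fibroblasts) grown in RPMI-1640 with 10% FBS, 37 °C, 5% CO2. Six concentrations per test. CC50 is the concentration reducing proliferation and growth by 50%, calculated by Logit method from at least three independent tests.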

The target in another data set is PARP 1, 2 and 3 (Homo sapiens, UniProt P09874+Q9Y6F1+Q9UGN5). The data set can be described thus: Inhibition of PARP1/PARP2 in human SKOV3 cells assessed as reduction in H2O2-induced PARylation incubated for 4 hrs prior to H2O2 treatment. To be noted: sk-ov-3. The class given is cell-based.
Data set [14] can be described thus: (§6) AUC (0 to infinity) in rat at 20 mg/kg, po. The class given is ADME, organism-based, Plasma. On the set-up: time infinity, dose 20 mg/kg, route oral. Particulars: plasma. Summed up:
as §2

The nature of data set [15]: Half life in rat at 10 mg/kg, iv. The class given is ADME, organism-based. Set-up: dose 10 mg/kg, route intravenous. To be noted: in vivo. Summed up: as §5
The nature of data set [16]: Ratio of AZD2281 CC50 to compound CC50 for human BRCA1-deficient MDA-MB-436 cells. The class given is ADME.
The test system of data set [17] is Rattus norvegicus. Described as §3. To be noted: in vivo. Format: ADME, organism-based. Summed up:
as §2

The test system of data set [18] is Rattus norvegicus. The data set is described as §4. To be noted: in vivo. The class given is ADME, organism-based. Set-up: dose 10 mg/kg, route intravenous. Summed up: as §5
Data set [19] in a line: Ratio of AZD2281 CC50 to compound CC50 for Chinese hamster BRCA2-deficient VC8 cells. Format: ADME, cell-based, Cricetulus griseus.
Data set [20] relates to Rattus norvegicus. Described as §6. The class given is ADME, organism-based, Plasma. Set-up: time infinity, dose 20 mg/kg, route oral. To be noted: in vivo. Summed up:
as §2

`C[C@H](NC(=O)CN1CCc2cccc3c2C1CNC3=O)C(=O)N1CC=C(c2ccc(F)cc2)CC1` (some centres undefined): the half-inhibitory concentration (IC50) in data set [1] was 19 nM.
Turning to `O=C1NCC2c3c(cccc31)CCN2C(=O)c1cc(Cc2n[nH]c(=O)c3ccccc23)ccc1F` (centres undefined), on hERG (KCNH2), the inhibition at 5 µM is 17%. Moreover, the figures for the “fold change (FC)” value in the data set on SK-OV-3 [2] and in the data set with SK-OV-3 [5] were 10.6 and 9.3, respectively. The same molecule had a Cmax in [3] of 722 ng/mL. Besides, the CC50 in data set [4] was 23.3 nM; in data set [12] it was 96 nM; in data set [13], more than 10000 nM. The “Ratio CC50/IC50” value in [6] stood at 300. The molecule also had a bioavailability in data set [7] of 21%. Besides, the clearance in data set [8] was 38 mL/min/kg. For the same molecule, in data set [9], the Tmax turned out to be 25.2 min. For the same molecule, in data set [10], the Vd came to 4.27 L/kg. Also, the inhibition entry in [11] was “Active”. Also, the IC50 is 66.1 nM on PARP 1, 2 and 3; 0.31 nM in data set [1]. In addition, the AUC(0-inf) in data set [14] was determined as 1820 ng·h/mL. Also, the half-life in data set [15] was 104 min. In data set [16], the Ratio is 2.
In the case of `O=C1NCC2c3c(cccc31)CCN2CC(=O)N1CCn2c(nnc2C(F)(F)F)C1` (centres undefined), in data set [1], the IC50 is more than 10000 nM.
Still for that read-out and setting: as for `O=C(CCN1CCc2cccc3c2C1CNC3=O)NCC(=O)N1CC=C(c2ccc(F)cc2)CC1` (centres undefined), the figure is 1100 nM.
Take `O=C(c1cc(Cc2n[nH]c(=O)c3ccccc23)ccc1F)N1CCN(C(=O)C2CC2)CC1` [OLAPARIB]: the “fold change (FC)” value with SK-OV-3 [2] is reported as 10.4; in the data set with SK-OV-3 [5] it was 9.6. Moreover, the values for the CC50 in data set [4], in data set [12] and in data set [13] were 43.2 nM, 201 nM and more than 10000 nM, respectively.
Consider `Cc1cc(Cc2ccc(F)c(C(=O)N3CCc4cccc5c4C3CNC5=O)c2)n[nH]c1=O` (centres undefined), for which the IC50 in data set [1] was 210 nM.
The same measure, in the same setting: the value for `COc1ccc(N2CCN(C(=O)CNC(=O)CN3CCc4cccc5c4C3CNC5=O)CC2)cc1` (centres undefined) was 300 nM.
Regarding `NC1CC2c3c(cccc31)CCN2C(=O)c1cc(Cc2n[nH]c(=O)c3ccccc23)ccc1F` (centres undefined), the CC50 in data set [12] and in [13] was more than 10000 nM in each case. Also, the IC50 in [1] turned out to be 76.6 nM.
In the case of `O=C(N[C@@H]1C[C@@H](O)c2ccccc21)c1cc(Cc2n[nH]c(=O)c3ccccc23)ccc1F` (relative stereo), the CC50 in data set [4] came to 775 nM; in data set [12], 2270 nM; in data set [13], 4260 nM. The IC50 in data set [1] was 0.57 nM.
As to `O=C(CN1CCc2cccc3c2C1CNC3=O)N[C@@H](Cc1ccccc1)C(=O)N1CC=C(c2ccc(F)cc2)CC1` (some centres undefined), the IC50 in [1] was 490 nM.
Take `O=C1CC2c3c(cccc31)CCN2C(=O)c1cc(Cc2n[nH]c(=O)c3ccccc23)ccc1F` (centres undefined): at hERG (KCNH2), the inhibition at 5 µM worked out at 34%. The “fold change (FC)” value with SK-OV-3 [2] is reported as 22.2; with SK-OV-3 [5], 19.5. In data set [3], this molecule registered a Cmax of 116 ng/mL. The CC50 is less than 0.26 nM in data set [4], 4.53 nM in [12] and more than 10000 nM in data set [13]. The same molecule displayed a F with Rattus norvegicus [17] of 10%. The CL with Rattus norvegicus [18] came out at 128 mL/min/kg. For the same molecule, in [9], the Tmax is 26.4 min. Also, in data set [10], the Vd was 4.56 L/kg. The inhibition entry in data set [11] is “Active”. Moreover, the Ratio in data set [19] was found to be 40; in data set [16], 160. The IC50 was found to be 0.49 nM on PARP 1, 2 and 3; 3.46 nM in [1]. Besides, the AUC in the data set with Rattus norvegicus [20] came out at 980 ng·h/mL. The molecule also showed a half-life in data set [15] of 66.6 min.
For the molecule `O=C(CCN1CCc2cccc3c2C1CNC3=O)NCC(=O)N1CCN(c2ncccn2)CC1` (centres undefined), the IC50 in [1] was 8520 nM.
With `Cc1c(Cc2ccc(F)c(C(=O)N3CCc4cccc5c4C3CNC5=O)c2)n[nH]c(=O)c1C` (centres undefined), the CC50 is more than 1000 nM in data set [12] and more than 10000 nM in [13]. Moreover, in data set [1], the IC50 came to 36 nM.
The matching figures for `O=C1CC2c3c(cccc3N1)CCN2C(=O)c1cc(Cc2n[nH]c(=O)c3ccccc23)ccc1F` (centres undefined): more than 10000 nM, more than 10000 nM and 387 nM.
In the case of `O=C(c1cc(Cc2n[nH]c(=O)c3ccccc23)ccc1F)N1CCc2cccc3c2C1CNC3` (centres undefined), the CC50 in data set [12] and in data set [13] was more than 10000 nM throughout. The IC50 in data set [1] stood at 156 nM.
As to `O=C(N[C@@H]1C[C@H](O)c2ccccc21)c1cc(Cc2n[nH]c(=O)c3ccccc23)ccc1F` (relative stereo), the CC50 in data set [4] was determined as 4520 nM; in data set [12] it was 418 nM; in data set [13], 1490 nM. Besides, in [1], the concentration for half-maximal inhibition (IC50) was 4.81 nM.
On to `O=C1NCC2c3c(cccc31)CCN2CC(=O)N1C[C@H]2CNC[C@H]2C1` (some centres undefined), for which the IC50 in data set [1] turned out to be 8800 nM.
